Assay results reported in ChEMBL document CHEMBL1123207, “Synthesis and structure-activity relationships of antibacterial phosphonopeptides incorporating (1-aminoethyl)phosphonic acid and (aminomethyl)phosphonic acid” (1986).
≈ marks a conversion by molar mass, not a printed value.

Assays:
[1] = test system: Escherichia coli; assay: Compound was tested for its antibacterial activity against Escherichia coli NCIB 8879 strain.; type: functional
[2] = test system: Enterobacter; assay: Compound was tested for its antibacterial activity against Enterobacter 250002 strain.; type: functional
[3] = test system: Haemophilus influenzae; assay: Compound was tested for its antibacterial activity against Haemophilus influenzae NCTC 4560 strain.; type: functional
[4] = test system: Klebsiella aerogenes; assay: Compound was tested for its antibacterial activity against Klebsiella aerogenes 331001 strain.; type: functional
[5] = test system: Salmonella typhimurium; assay: Compound was tested for its antibacterial activity against Salmonella Typhimurium 538003 strain.; type: functional, Salmonella enterica subsp. enterica serovar Typhimurium; conditions: Salmonella enterica
[6] = test system: Staphylococcus aureus; assay: Compound was tested for its antibacterial activity against Staphylococcus aureus NCIB 8625 strain.; type: functional
[7] = test system: Serratia marcescens; assay: Compound was tested for its antibacterial activity against Serratia marcescens ATCC 14756 strain.; type: functional
[8] = test system: Enterococcus faecalis; assay: Compound was tested for its antibacterial activity against Streptococcus faecalis 58511 strain.; type: functional
[9] = test system: Escherichia coli; assay: In vivo antibacterial activity was measured relative to alafosfalin against Escherichia coli 281007 strain after po administration.; type: functional
Summary of the method: (§1)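 Mouse septicaemia model infected with E. coli 281007. Compound was dosed at 1, 3 and 5 h after infection, orally (po) for line 13 and subcutaneously (sc) for line 14. Activity is the relative molar activity of the analogue versus the L-Ala-L-Ala(P) reference, with both CD50 values taken in µmol/kg.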

[10] = test system: Escherichia coli; assay: In vivo antibacterial activity was measured relative to alafosfalin against Escherichia coli 281007 strain after sc administration.; type: functional; summary of the method: as §1
[11] = test system: Haemophilus influenzae; assay: Compound was tested in vitro for its antibacterial activity against Haemophilus influenzae NCTC 4560 strain.; type: functional
[12] = test system: Staphylococcus aureus; assay: Compound was tested in vitro for its antibacterial activity against Staphylococcus aureus 561037 strain.; type: functional
[13] = test system: Enterococcus faecalis; assay: Compound was tested in vitro for its antibacterial activity against Streptococcus faecalis FS5 strain.; type: functional
[14] = test system: Escherichia coli; assay: Compound was tested in vitro for its antibacterial activity against Escherichia coli NCIB 8879 strain.; type: functional

Structure (SMILES)	MIC [1] [µg/mL]	MIC [2] [µg/mL]	MIC [3] [µg/mL]	MIC [4] [µg/mL]	MIC [5] [µg/mL]	MIC [6] [µg/mL]	MIC [7] [µg/mL]	MIC [8] [µg/mL]	CD50 [9] [relative molar activity]	CD50 [10] [relative molar activity]	MIC [11] [µg/mL]	MIC [12] [µg/mL]	MIC [13] [µg/mL]	MIC [14] [µg/mL]
C[C@@H](NC(=O)[C@@H](N)Cc1ccccc1)P(=O)(O)O	0.5 (≈ 1.84 µM)	2 (≈ 7.35 µM)	32 (≈ 118 µM)	1 (≈ 3.67 µM)	32 (≈ 118 µM)	4 (≈ 14.7 µM)	4 (≈ 14.7 µM)	2 (≈ 7.35 µM)						
C[C@@H](NC(=O)[C@@H](N)CC[S+](C)[O-])P(=O)(O)O (stereo not given in full)	4 (≈ 14.7 µM)	32 (≈ 118 µM)	16 (≈ 58.8 µM)	4 (≈ 14.7 µM)	> 128	8 (≈ 29.4 µM)	32 (≈ 118 µM)	4 (≈ 14.7 µM)						
CCC[C@H](NC(=O)CNC)C(=O)N[C@@H](CCC)C(=O)N[C@H](C)P(=O)(O)O									1.1	1.9	0.015 (≈ 0.038 µM)	16 (≈ 40.6 µM)	0.12 (≈ 0.304 µM)	0.04 (≈ 0.101 µM)
C[C@@H](NC(=O)[C@@H](N)CF)P(=O)(O)O	0.25 (≈ 1.17 µM)	32 (≈ 149 µM)	8 (≈ 37.4 µM)	4 (≈ 18.7 µM)	32 (≈ 149 µM)	16 (≈ 74.7 µM)		32 (≈ 149 µM)						
C[C@@H](NC(=O)[C@@H](N)CCC/N=C(\N)N[N+](=O)[O-])P(=O)(O)O	0.5 (≈ 1.53 µM)	8 (≈ 24.5 µM)		2 (≈ 6.13 µM)	64 (≈ 196 µM)	32 (≈ 98.1 µM)	4 (≈ 12.3 µM)	2 (≈ 6.13 µM)						
CSCC[C@H](N)C(=O)N[C@H](C)P(=O)(O)O	0.25 (≈ 0.976 µM)	1 (≈ 3.9 µM)	16 (≈ 62.4 µM)	0.12 (≈ 0.468 µM)	8 (≈ 31.2 µM)	1 (≈ 3.9 µM)	2 (≈ 7.8 µM)	1 (≈ 3.9 µM)						
C[C@@H](NC(=O)[C@@H](N)CCCN=C(N)N)P(=O)(O)O	0.25 (≈ 0.889 µM)	1 (≈ 3.56 µM)	128 (≈ 455 µM)	< 0.12	32 (≈ 114 µM)	16 (≈ 56.9 µM)	2 (≈ 7.11 µM)	16 (≈ 56.9 µM)	7.7	8.3	128 (≈ 455 µM)	16 (≈ 56.9 µM)	16 (≈ 56.9 µM)	0.25 (≈ 0.889 µM)
CCCSC[C@H](N)C(=O)N[C@H](C)P(=O)(O)O	0.06 (≈ 0.222 µM)	0.06 (≈ 0.222 µM)	64 (≈ 237 µM)	0.03 (≈ 0.111 µM)	0.25 (≈ 0.925 µM)	8 (≈ 29.6 µM)	0.5 (≈ 1.85 µM)	2 (≈ 7.4 µM)						
C[C@H](N)C(=O)N[C@@H](C)C(=O)N[C@H](C)P(=O)(O)O											0.06 (≈ 0.225 µM)	4 (≈ 15 µM)	0.06 (≈ 0.225 µM)	0.5 (≈ 1.87 µM)
CCC[C@H](NC(=O)[C@H](CC(C)C)NC)C(=O)N[C@@H](CCC)C(=O)N[C@H](C)P(=O)(O)O											0.25 (≈ 0.555 µM)	32 (≈ 71 µM)	0.25 (≈ 0.555 µM)	2 (≈ 4.44 µM)
C[C@H](N)C(=O)N[C@@H](C)C(=O)N[C@@H](C)C(=O)N[C@H](C)P(=O)(O)O											0.06 (≈ 0.177 µM)	32 (≈ 94.6 µM)	0.25 (≈ 0.739 µM)	0.12 (≈ 0.355 µM)
CCC[C@H](NC(=O)[C@H](CCC)NC(=O)[C@@H](NC)C(C)C)C(=O)N[C@H](C)P(=O)(O)O											0.25 (≈ 0.573 µM)	> 128	8 (≈ 18.3 µM)	16 (≈ 36.7 µM)
CCC[C@H](NC)C(=O)N[C@@H](CCC)C(=O)N[C@@H](CCC)C(=O)N[C@H](C)P(=O)(O)O											0.25 (≈ 0.573 µM)	8 (≈ 18.3 µM)	0.06 (≈ 0.137 µM)	0.5 (≈ 1.15 µM)
C[C@@H](NC(=O)[C@@H](N)CCS(C)(=O)=O)P(=O)(O)O	16 (≈ 55.5 µM)	> 128	32 (≈ 111 µM)	32 (≈ 111 µM)	> 128	32 (≈ 111 µM)	> 128	4 (≈ 13.9 µM)						
C[C@@H](NC(=O)[C@@H](N)Cc1cccs1)P(=O)(O)O	0.5 (≈ 1.8 µM)	1 (≈ 3.59 µM)	32 (≈ 115 µM)	0.25 (≈ 0.898 µM)	4 (≈ 14.4 µM)	32 (≈ 115 µM)	4 (≈ 14.4 µM)	2 (≈ 7.19 µM)						
C[C@@H](NC(=O)[C@@H](N)CCCCN=C(N)N)P(=O)(O)O	0.25 (≈ 0.847 µM)	2 (≈ 6.77 µM)	64 (≈ 217 µM)	0.12 (≈ 0.406 µM)	2 (≈ 6.77 µM)	128 (≈ 433 µM)	2 (≈ 6.77 µM)	2 (≈ 6.77 µM)						
CSC[C@H](N)C(=O)N[C@H](C)P(=O)(O)O	0.03 (≈ 0.124 µM)	0.03 (≈ 0.124 µM)	4 (≈ 16.5 µM)	0.03 (≈ 0.124 µM)	0.25 (≈ 1.03 µM)	16 (≈ 66.1 µM)	0.5 (≈ 2.06 µM)	2 (≈ 8.26 µM)						
CCC[C@H](N)C(=O)N[C@H](C)P(=O)(O)O	0.03 (≈ 0.134 µM)	0.25 (≈ 1.12 µM)	4 (≈ 17.8 µM)	0.015 (≈ 0.0669 µM)	0.25 (≈ 1.12 µM)	8 (≈ 35.7 µM)	0.5 (≈ 2.23 µM)	1 (≈ 4.46 µM)	1.1	8.8	4 (≈ 17.8 µM)	8 (≈ 35.7 µM)	1 (≈ 4.46 µM)	0.03 (≈ 0.134 µM)
CNCC(=O)N[C@@H](C)C(=O)N[C@@H](C)C(=O)N[C@H](C)P(=O)(O)O									1.05	8	0.03 (≈ 0.0887 µM)	> 128	0.06 (≈ 0.177 µM)	0.016 (≈ 0.0473 µM)
C[C@@H](NC(=O)[C@@H](N)CS)P(=O)(O)O	32 (≈ 140 µM)	> 128	> 128	16 (≈ 70.1 µM)	> 128	> 128	> 128	> 128						
C[C@H](N)C(=O)N[C@@H](C)P(=O)(O)O [ALAFOSFALIN]	1 (≈ 5.1 µM)	1 (≈ 5.1 µM)	64 (≈ 326 µM)	0.5 (≈ 2.55 µM)	64 (≈ 326 µM)	32 (≈ 163 µM)	8 (≈ 40.8 µM)	2 (≈ 10.2 µM)	1	1	4 (≈ 20.4 µM)	4 (≈ 20.4 µM)	2 (≈ 10.2 µM)	0.5 (≈ 2.55 µM)
